Experimental data: PMC8733272 (iScience, 2021)
Substitutions are numbered along the chain they refer to. Each block holds one molecule with its values, some of them ahead of it.

What was measured:
[1] = molecular target: N-terminally tagged W403A-Parkin (UniProt O60260)
[2] = molecular target: T1, WT-Parkin (Homo sapiens, UniProt O60260); assay: Parkin catalytic poly-auto-Ub TR-FRET assay; format: biochemical; conditions: for activity in TR-FRET autoubiquitination assay: WT-Parkin with pUb
T1 sequence (O60260 1-465): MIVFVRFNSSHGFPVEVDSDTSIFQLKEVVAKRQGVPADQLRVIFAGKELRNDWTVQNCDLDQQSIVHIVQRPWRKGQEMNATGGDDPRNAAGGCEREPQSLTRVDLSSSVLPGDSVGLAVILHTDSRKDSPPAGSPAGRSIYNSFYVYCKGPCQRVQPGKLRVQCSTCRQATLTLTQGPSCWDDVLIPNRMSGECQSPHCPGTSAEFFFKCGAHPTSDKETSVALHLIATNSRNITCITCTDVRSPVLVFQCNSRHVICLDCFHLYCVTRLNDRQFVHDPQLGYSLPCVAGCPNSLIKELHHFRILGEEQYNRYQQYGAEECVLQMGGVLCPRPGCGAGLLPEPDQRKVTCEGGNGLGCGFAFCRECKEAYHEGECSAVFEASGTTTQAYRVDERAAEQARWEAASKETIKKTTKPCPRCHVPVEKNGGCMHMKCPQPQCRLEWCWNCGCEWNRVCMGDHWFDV

[3] = molecular target: T2, WT-Parkin (substrate His-Miro1 186-591) (Homo sapiens, UniProt O60260); assay: Miro1 ubiquitination assay by Western blot; format: biochemical; conditions: His-Miro1 (186-591) substrate
T2 sequence (O60260 1-465): T1 sequence (O60260 1-465)
Outline: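 Run as the TR-FRET reaction with untagged WT-Parkin. Test compound was pre-incubated 30 min with E1, E2, Parkin and His-Miro1 186-591 (250 nM final); the 2X mix held 40 nM E1, 800 nM E2 and 100 nM Parkin. After 20 min the reaction was stopped in SDS sample buffer, then run on 4–12% bis-tris SDS-PAGE, PVDF transfer and IR-dye secondary imaging.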

[4] = molecular target: T1, WT-Parkin; assay: Parkin autoubiquitination by Western blot; format: biochemical; conditions: 5 min reaction at 37°C
Outline: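 Untagged WT-Parkin was pre-incubated 30 min at 37°C with E1, E2 and test compound; the 2X mix held 40 nM E1, 800 nM E2 and 100 nM Parkin. Then 2X substrate mix was added (760 nM fluorescein-Ub, 50 μM ubiquitin, 10 μM pUb, 2 mM ATP) in HEPES pH 7.4 buffer with 1% DMSO, in 40 μL. Stopped after 5 min with SDS sample buffer; polyubiquitin smears were read by Western blot.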

[5] = molecular target: T3, N-terminally tagged WT-Parkin (Homo sapiens, UniProt O60260); assay: In vitro ubiquitin vinyl sulfone; format: biochemical; conditions: 3 μM pUb, 2 h, no E1, E2 or ATP
T3 sequence (O60260 1-465): T1 sequence (O60260 1-465)
Outline: (§1)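 Tagged Parkin (WT or W403A), 2 μM, incubated with 10 μM Ub-VS and 3 μM pUb. Test compound at 0, 0.09, 0.27, 0.8, 2.5, 7.4, 22.2, 66.7 and 200 μM. Buffer: 50 mM HEPES, 150 mM NaCl, 1 mM TCEP, pH 8.0. Final DMSO 2% (v/v).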

[6] = molecular target: T4, N-terminally tagged W403A-Parkin (Homo sapiens, UniProt O60260, W403A); assay: In vitro ubiquitin vinyl sulfone; format: biochemical; conditions: 3 μM pUb, 1 h
T4 sequence (O60260 1-465 W403A): T1 sequence (O60260 1-465) with W403A
Outline: as §1

[7] = molecular target: Human MDR1 efflux transporter (MDCK-MDR1 cells) (Homo sapiens, UniProt P08183); assay: MDCK-MDR1 bidirectional permeability / efflux; format: in vitro ADME; conditions: average of inward and outward permeability
Outline: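 MDCK-MDR1 cells were seeded at 0.28×10^6 cells/mL on the apical side of transwell inserts and grown 7 days, with two media changes. Monolayers were rinsed in HBSS/1% HEPES pH 7.4. 1 μM test compound was added to the donor side (A>B and B>A); receivers held buffer with 1% BSA. Plates were shaken 2 h at 37°C. Donor was sampled at 0 and 120 min, receiver at 2 h, and quenched with acetonitrile plus internal standard for LC-MS/MS. Post-assay TEER had to exceed 430 ohm∗cm2. Papp = (dQ/dt)(1/C0)(1/A); ER = Papp B>A / Papp A>B.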

[8] = test system: SH-SY5Y cells expressing the MitoQC construct; assay: MitoQC mitophagy assay; format: cell-based; conditions: 1 h pre-incubation, Antimycin + Oligomycin
Outline: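 SH-SY5Y cells carrying MitoQC were seeded at 1.6×10^4 cells/well on attachment factor and recovered 72 h. Cells were pre-treated 1 h with test compound, then given 5 μM Antimycin + 10 μM Oligomycin or DMSO for 8 h unless stated otherwise. Fixed in 2% PFA on ice 30 min, DAPI-stained, and imaged at 64x (25 fields, 4 replicate wells). mCherry puncta (mitolysosomes) were counted.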

Human MDR1 efflux transporter (MDCK-MDR1 cells), sequence (P08183 whole entry): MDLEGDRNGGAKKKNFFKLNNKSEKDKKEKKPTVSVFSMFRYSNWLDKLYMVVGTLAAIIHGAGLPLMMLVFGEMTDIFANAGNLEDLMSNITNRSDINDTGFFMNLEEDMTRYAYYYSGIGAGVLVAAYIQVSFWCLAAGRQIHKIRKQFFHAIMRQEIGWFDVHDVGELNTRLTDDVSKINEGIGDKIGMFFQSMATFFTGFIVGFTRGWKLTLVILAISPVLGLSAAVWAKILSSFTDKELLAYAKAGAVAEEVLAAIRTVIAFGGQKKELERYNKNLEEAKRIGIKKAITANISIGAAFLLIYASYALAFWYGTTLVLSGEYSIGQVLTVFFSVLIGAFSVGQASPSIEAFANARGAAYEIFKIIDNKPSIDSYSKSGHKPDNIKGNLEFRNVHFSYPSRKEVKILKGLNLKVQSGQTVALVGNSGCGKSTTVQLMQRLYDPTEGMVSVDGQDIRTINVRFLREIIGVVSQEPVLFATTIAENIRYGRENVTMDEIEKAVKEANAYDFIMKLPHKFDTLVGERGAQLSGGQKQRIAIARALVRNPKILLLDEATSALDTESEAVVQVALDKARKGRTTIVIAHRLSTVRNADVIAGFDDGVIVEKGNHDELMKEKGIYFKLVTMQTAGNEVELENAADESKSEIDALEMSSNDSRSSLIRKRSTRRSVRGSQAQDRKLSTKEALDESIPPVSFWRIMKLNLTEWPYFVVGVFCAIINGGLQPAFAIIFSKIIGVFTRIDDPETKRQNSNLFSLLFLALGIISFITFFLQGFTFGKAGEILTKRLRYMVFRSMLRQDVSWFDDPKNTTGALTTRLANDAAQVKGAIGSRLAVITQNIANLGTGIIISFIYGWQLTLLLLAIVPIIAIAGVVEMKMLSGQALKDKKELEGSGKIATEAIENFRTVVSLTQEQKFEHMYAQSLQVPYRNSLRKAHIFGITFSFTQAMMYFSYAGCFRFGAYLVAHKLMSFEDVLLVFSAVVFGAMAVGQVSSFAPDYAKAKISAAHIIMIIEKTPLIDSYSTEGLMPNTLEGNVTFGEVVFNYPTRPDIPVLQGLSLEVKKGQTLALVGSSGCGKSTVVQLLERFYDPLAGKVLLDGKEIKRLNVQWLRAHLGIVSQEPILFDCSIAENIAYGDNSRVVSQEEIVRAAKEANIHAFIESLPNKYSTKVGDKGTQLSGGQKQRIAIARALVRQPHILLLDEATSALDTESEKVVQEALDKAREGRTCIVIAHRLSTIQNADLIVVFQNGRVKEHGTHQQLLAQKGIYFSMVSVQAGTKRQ

Molecule: C[C@@H]1Cn2ncc(-c3ccc(C(=O)N4CCCc5ccccc54)cc3)c2CN1C(=O)[C@H](C)c1ccccc1 [BIO-1967174, (R)-1-((R)-6-methyl-3-(4-(1,2,3,4-tetrahydroquinoline-1-carbonyl)phenyl)-6,7-dihydropyrazolo[1,5-a]pyrazin-5(4H)-yl)-2-phenylpropan-1-one]
- activity in TR-FRET autoubiquitination assay [2]: weakly active
- Miro1 ubiquitination by Western blot [3]: enhance the rate of monoubiquitination of Miro1 substrate to a level comparable to that of W403A-Parkin

Molecule: CO[C@@H](C(=O)N1Cc2c(-c3ccc(C(=O)N4CCCc5ccccc54)cc3)cnn2C[C@H]1C(C)C)c1cnn(C)c1 (single isomer, unassigned) [BIO-2007818]
- Parkin autoubiquitination by Western blot [4]: reduced ability to induce Parkin autoubiquitination
- Miro1 ubiquitination by Western blot [3]: reduced ability
- Ub-VS charging of WT-Parkin [5]: to a lesser extent
- Ub-VS charging of W403A-Parkin [6]: to a lesser extent

Molecule: Cc1n[nH]c(CC(=O)N2Cc3c(-c4ccc(C(=O)N5CCCc6ccccc65)cc4)cnn3C[C@H]2C)n1 [BIO-1984542, (R)-2-(3-methyl-1H-1,2,4-triazol-5-yl)-1-(6-methyl-3-(4-(1,2,3,4-tetrahydroquinoline-1-carbonyl)phenyl)-6,7-dihydropyrazolo[1,5-a]pyrazin-5(4H)-yl)ethan-1-one]
- activity in TR-FRET autoubiquitination assay [2]: inactive
- MDR1-MDCK avg (average of Papp AB/BA) [7]: 44 nm/s
- Parkin autoubiquitination by Western blot [4]: inactive
- Miro1 ubiquitination by Western blot [3]: inactive
- Ub-VS charging of WT-Parkin [5]: no significant activity

Molecule: CO[C@H](C(=O)N1Cc2c(-c3ccc(C(=O)N4CCCc5ccccc54)cc3)cnn2C[C@H]1C(C)C)c1ccccc1 (single isomer, unassigned) [BIO-2008550]
- effect on mitophagy, MitoQC [8]: no enhanced MitoQC activity

Molecule: C[C@H](C(=O)N1Cc2c(-c3ccc(C(=O)N4CCCc5ccccc54)cc3)cnn2C[C@H]1C)c1ccccc1 [BIO-1967173, (S)-1-((R)-6-methyl-3-(4-(1,2,3,4-tetrahydroquinoline-1-carbonyl)phenyl)-6,7-dihydropyrazolo[1,5-a]pyrazin-5(4H)-yl)-2-phenylpropan-1-one]
- effect on mitophagy, MitoQC [8]: no enhanced MitoQC activity

Molecule: CC(C)[C@H]1Cn2ncc(-c3ccc(C(=O)N4CCCc5ccccc54)cc3)c2CN1C(=O)Cc1ccccc1 [BIO-1966560, (S)-1-(6-isopropyl-3-(4-(1,2,3,4-tetrahydroquinoline-1-carbonyl)phenyl)-6,7-dihydropyrazolo[1,5-a]pyrazin-5(4H)-yl)-2-phenylethan-1-one]
- activity in TR-FRET autoubiquitination assay [2]: inactive

Molecule: C[C@@H](C(=O)N1Cc2c(-c3ccc(C(=O)N4CCCc5ccccc54)cc3)cnn2C[C@@H]1C)c1ccccc1 [BIO-1968011, (R)-1-((S)-6-methyl-3-(4-(1,2,3,4-tetrahydroquinoline-1-carbonyl)phenyl)-6,7-dihydropyrazolo[1,5-a]pyrazin-5(4H)-yl)-2-phenylpropan-1-one]
- activity in TR-FRET autoubiquitination assay [2]: inactive

Results, then the molecule that gave them:

- EC50 of pUb for Ub-VS charging of W403A-Parkin (gel shift), without BIO-2007817 [1]: 5.4 μM
Molecule: Phospho-ubiquitin (pUb): Human Recombinant pSer65-Ubiquitin (from UniProt P0CG48 1-76) (natural protein)

- activity in TR-FRET autoubiquitination assay [2]: inactive
Molecule: C[C@H](C(=O)N1Cc2c(-c3ccc(C(=O)N4CCCc5ccccc54)cc3)cnn2C[C@@H]1C)c1ccccc1 [BIO-1968010, (S)-1-((S)-6-methyl-3-(4-(1,2,3,4-tetrahydroquinoline-1-carbonyl)phenyl)-6,7-dihydropyrazolo[1,5-a]pyrazin-5(4H)-yl)-2-phenylpropan-1-one]

- EC50 ([2]; EC50 (μM), WT-Parkin, 5 μM pUb, averaged technical replicates n = 2): < 0.2 µM
Molecule: CO[C@H](C(=O)N1Cc2c(-c3ccc(C(=O)N4CCCc5ccccc54)cn3)cnn2C[C@H]1C(C)C)c1cnn(C)c1 (single isomer, unassigned) [BIO-2007967]

- potency improvement (fold) over parent analog ([2]; from TR-FRET EC50): 5 fold
Molecule: CC(C)[C@@H]1Cn2ncc(-c3ccc(C(=O)N4CCCc5ccccc54)cc3)c2CN1C(=O)Cc1ccccc1 [BIO-1966561, (R)-1-(6-isopropyl-3-(4-(1,2,3,4-tetrahydroquinoline-1-carbonyl)phenyl)-6,7-dihydropyrazolo[1,5-a]pyrazin-5(4H)-yl)-2-phenylethan-1-one]
